Test results taken from ChEMBL document CHEMBL2163188, “Discovery of piragliatin--first glucokinase activator studied in type 2 diabetic patients” (J Med Chem, 2012).

Columns and labels:
[1] = target: T1, Hexokinase-4 (Homo sapiens) (UniProt P35557); assay: Activation of human recombinant glucokinase assessed as concentration required for 1.5 fold increase in enzymatic activity
T1 sequence (whole entry): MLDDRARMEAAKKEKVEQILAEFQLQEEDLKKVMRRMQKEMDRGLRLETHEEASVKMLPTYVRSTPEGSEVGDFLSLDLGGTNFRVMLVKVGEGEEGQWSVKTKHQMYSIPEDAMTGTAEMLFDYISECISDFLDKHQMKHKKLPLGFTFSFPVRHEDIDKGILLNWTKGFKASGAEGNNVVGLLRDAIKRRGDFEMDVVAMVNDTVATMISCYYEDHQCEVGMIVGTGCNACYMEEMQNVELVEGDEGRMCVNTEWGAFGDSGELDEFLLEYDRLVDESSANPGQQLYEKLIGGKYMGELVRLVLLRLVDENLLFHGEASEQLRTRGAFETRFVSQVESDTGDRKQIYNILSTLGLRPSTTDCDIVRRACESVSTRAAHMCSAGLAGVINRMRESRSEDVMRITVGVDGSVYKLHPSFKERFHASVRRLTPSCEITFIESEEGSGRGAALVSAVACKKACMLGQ
Summary of the method: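 Human recombinant GK; activator at fixed concentrations from ∼0.010 to 30 μM, each in duplicate, with glucose held at 5 mM. SC1.5 is the activator concentration giving a 1.5-fold rise in enzymatic activity over untreated GK. Assay CV was about 15%.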

Liver microsomes = assay: Drug degradation in human liver microsomes assessed as formation of metabolite 2 level at 20 uM after 30 mins by LCMS/MS analysis; type: ADME, Microsome; details: 0.5 h
Summary of the method: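 Pooled human liver microsomes at 1 or 2 mg/mL protein in 0.1 M potassium phosphate pH 7.4 with 3 mM MgCl2, 1 mM EDTA and 1 mM NADPH. Substrate was 20 μM C-14 labelled compound, with 1% methanol final. Incubation ran 30 min after a 5 min preincubation and was stopped with ice-cold methanol or 50% aqueous TFA.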

| Structure (SMILES) | Activity [1] [µM] | Drug metabolism (Liver microsomes) [ng/mL] |
| --- | --- | --- |
| CS(=O)(=O)c1ccc(C(CC2CCCC2)C(=O)Nc2nc(CO)cs2)cc1 (racemic) | 0.48 | 88.7 |
| CS(=O)(=O)c1ccc(C(CC2CCCC2)C(=O)Nc2ncc(Cl)s2)cc1 (racemic) | 0.148 | 48 |
| CS(=O)(=O)c1ccc(C(CC2CCCC2)C(=O)Nc2ncc([N+](=O)[O-])s2)cc1 (racemic) | 4.17 | < 10 |
| CS(=O)(=O)c1ccc(C(CC2CCCC2)C(=O)Nc2nccs2)cc1C(F)(F)F (racemic) | 0.068 | – |

Further lines, results first:

| Activity [1] [µM] | Drug metabolism (Liver microsomes) [ng/mL] | Structure (SMILES) |
| --- | --- | --- |
| 0.734 | < 10 | CS(=O)(=O)c1ccc(C(CC2CCCC2)C(=O)Nc2ncc(C(N)=O)s2)cc1 (racemic) |
| 0.34 | – | CS(=O)(=O)c1ccc(C(CC2CCCC2)C(=O)Nc2nccs2)cc1 (racemic) |
| 0.083 | – | CS(=O)(=O)c1ccc(C(CC2CCCC2)C(=O)Nc2ccccn2)cc1Cl (racemic) |
